Three molecules from ChEMBL document CHEMBL5653631, “A Potent and Selective ULK1 Inhibitor Suppresses Autophagy and Sensitizes Cancer Cells to Nutrient Stress” (iScience, 2018) can be followed below.

For experiment [1], the target named is SRSF protein kinase 3 (Homo sapiens) (UniProt Q9UPE1). Put plainly: Inhibition of human recombinant MSSK1 at 40 nM related to control ULK1.
Experiment [2] deals with MAP kinase-activated protein kinase 3 (Homo sapiens) (UniProt Q16644). Put plainly: Inhibition of human recombinant MAPKAPK3 at 40 nM in presence of ATP by radiometric assay relative to control.
Experiment [3] deals with T1, Dual specificity mitogen-activated protein kinase kinase 6 (Homo sapiens) (UniProt P52564).
T1 sequence (whole entry): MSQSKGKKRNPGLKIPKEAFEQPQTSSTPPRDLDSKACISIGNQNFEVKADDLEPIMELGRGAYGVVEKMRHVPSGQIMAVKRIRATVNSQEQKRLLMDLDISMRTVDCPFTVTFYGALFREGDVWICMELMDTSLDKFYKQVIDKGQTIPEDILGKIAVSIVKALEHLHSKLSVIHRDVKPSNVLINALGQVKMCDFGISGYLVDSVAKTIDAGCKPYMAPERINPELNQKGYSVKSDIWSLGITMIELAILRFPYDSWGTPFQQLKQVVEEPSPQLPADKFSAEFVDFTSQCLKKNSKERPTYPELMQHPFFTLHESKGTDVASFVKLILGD
Put plainly: Inhibition of human recombinant MAP2K6 at 500 nM in presence of ATP by radiometric assay relative to control.

Experiment [4] has as its target eIF-2-alpha kinase GCN2 (Homo sapiens) (UniProt Q9P2K8). Put plainly: Inhibition of human recombinant GCN2 at 500 nM related to control ULK1.
The target of experiment [5] is T2, Serine/threonine-protein kinase TAO1 (Homo sapiens) (UniProt Q7L7X3).
T2 sequence (whole entry): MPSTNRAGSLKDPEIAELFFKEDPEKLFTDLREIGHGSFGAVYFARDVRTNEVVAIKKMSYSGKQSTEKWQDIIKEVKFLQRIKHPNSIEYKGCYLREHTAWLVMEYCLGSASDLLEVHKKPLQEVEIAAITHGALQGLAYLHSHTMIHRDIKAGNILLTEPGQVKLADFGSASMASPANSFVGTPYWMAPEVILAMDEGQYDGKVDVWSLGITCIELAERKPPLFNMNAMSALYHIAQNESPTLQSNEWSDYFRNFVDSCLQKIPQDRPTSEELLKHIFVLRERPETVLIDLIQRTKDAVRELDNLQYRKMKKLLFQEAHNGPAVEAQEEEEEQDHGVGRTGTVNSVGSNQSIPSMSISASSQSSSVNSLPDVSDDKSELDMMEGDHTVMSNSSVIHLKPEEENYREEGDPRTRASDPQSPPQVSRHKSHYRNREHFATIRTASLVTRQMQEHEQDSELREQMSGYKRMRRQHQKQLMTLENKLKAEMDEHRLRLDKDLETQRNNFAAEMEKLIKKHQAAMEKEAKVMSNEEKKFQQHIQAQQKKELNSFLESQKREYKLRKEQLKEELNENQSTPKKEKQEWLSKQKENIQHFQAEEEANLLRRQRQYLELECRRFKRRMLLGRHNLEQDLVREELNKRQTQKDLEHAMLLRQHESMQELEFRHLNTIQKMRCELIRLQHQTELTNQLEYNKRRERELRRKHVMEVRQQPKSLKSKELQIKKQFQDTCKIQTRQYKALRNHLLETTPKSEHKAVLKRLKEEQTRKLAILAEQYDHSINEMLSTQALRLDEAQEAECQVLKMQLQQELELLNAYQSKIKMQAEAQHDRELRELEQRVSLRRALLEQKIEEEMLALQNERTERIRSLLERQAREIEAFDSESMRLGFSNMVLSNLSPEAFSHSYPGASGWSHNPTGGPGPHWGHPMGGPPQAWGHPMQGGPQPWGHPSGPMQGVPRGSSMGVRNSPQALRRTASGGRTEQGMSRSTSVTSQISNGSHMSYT
The experiment can be described thus: Inhibition of human recombinant TAO1 at 500 nM related to control ULK1.

For experiment [6], the target named is Rhodopsin kinase GRK7 (Homo sapiens) (UniProt Q8WTQ7). Put plainly: Inhibition of human recombinant GPRK7 at 500 nM related to control ULK1.
Experiment [7] addresses Tyrosine-protein kinase JAK1 (Homo sapiens) (UniProt P23458). Put plainly: Inhibition of human recombinant JAK1 at 500 nM in presence of ATP by radiometric assay relative to control.
For experiment [8], the target named is 5'-AMP-activated protein kinase catalytic subunit alpha-2 (Homo sapiens) (UniProt P54646). The experiment can be described thus: Inhibition of human recombinant AMPKa2 at 15 nM related to control ULK1. A digest of the protocol: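 Panel of 327 recombinant human kinases, each assayed in vitro by radiometric activity assay in duplicate at a single inhibitor concentration per compound, chosen with reference to its ULK1 inhibition. Activity remaining was expressed as percent of vehicle control, and percent inhibition was calculated as 100 minus percent activity remaining.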

In experiment [9] the target is Mitogen-activated protein kinase kinase kinase 9 (Homo sapiens) (UniProt P80192). The experiment can be described thus: Inhibition of human recombinant MLK1 at 15 nM related to control ULK1.
Experiment [10] deals with Serine/threonine-protein kinase PLK2 (Homo sapiens) (UniProt Q9NYY3). The experiment can be described thus: Inhibition of human recombinant PLK2 at 15 nM related to control ULK1.
For experiment [11], the target named is MAP kinase-activated protein kinase 3 (Homo sapiens) (UniProt Q16644). Put plainly: Inhibition of human recombinant MAPKAPK3 at 15 nM in presence of ATP by radiometric assay relative to control.
In experiment [12] the target is MAP kinase-activated protein kinase 2 (Homo sapiens) (UniProt P49137). Put plainly: Inhibition of human recombinant MAPKAPK2 at 15 nM related to control ULK1.

Molecules are shown by their SMILES.

MAP kinase-activated protein kinase 3 (Homo sapiens), sequence (Q16644 whole entry, looked up): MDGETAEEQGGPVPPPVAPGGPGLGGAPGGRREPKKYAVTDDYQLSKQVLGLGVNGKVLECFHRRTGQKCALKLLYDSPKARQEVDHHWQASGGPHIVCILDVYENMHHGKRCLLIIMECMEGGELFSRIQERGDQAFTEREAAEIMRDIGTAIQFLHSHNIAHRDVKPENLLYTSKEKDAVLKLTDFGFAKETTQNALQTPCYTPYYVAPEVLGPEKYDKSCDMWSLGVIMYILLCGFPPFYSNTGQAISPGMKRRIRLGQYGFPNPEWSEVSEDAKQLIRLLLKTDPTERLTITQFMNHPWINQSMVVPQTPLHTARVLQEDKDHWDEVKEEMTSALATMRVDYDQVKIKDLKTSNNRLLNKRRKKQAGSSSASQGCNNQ
MAP kinase-activated protein kinase 2 (Homo sapiens), sequence (P49137 whole entry, looked up): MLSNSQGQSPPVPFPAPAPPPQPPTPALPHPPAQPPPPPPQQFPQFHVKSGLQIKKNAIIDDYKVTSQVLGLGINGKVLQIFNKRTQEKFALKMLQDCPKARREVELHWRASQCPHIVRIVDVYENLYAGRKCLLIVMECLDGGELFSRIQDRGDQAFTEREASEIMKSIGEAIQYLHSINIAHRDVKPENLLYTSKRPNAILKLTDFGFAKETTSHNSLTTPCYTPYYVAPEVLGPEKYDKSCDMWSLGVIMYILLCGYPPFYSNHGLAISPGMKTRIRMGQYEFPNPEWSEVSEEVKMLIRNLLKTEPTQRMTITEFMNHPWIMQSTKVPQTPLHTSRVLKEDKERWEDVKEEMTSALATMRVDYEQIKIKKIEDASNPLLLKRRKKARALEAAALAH
Serine/threonine-protein kinase PLK2 (Homo sapiens), sequence (Q9NYY3 whole entry, looked up): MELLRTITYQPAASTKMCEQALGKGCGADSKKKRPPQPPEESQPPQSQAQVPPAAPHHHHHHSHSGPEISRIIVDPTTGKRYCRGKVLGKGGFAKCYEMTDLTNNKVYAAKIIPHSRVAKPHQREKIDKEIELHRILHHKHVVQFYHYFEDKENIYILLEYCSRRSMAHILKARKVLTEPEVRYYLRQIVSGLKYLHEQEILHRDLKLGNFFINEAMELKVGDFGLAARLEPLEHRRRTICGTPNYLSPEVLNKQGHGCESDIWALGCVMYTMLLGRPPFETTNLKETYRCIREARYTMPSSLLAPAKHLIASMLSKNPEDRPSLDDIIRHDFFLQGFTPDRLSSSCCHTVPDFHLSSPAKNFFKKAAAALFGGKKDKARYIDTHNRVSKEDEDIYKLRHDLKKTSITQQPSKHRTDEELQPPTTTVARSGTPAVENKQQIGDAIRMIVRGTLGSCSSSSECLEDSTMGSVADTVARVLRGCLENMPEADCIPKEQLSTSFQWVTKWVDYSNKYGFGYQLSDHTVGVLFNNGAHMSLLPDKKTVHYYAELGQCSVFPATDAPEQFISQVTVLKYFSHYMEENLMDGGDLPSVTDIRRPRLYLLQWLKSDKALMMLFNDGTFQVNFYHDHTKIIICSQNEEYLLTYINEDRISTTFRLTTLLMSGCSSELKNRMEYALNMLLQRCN
Mitogen-activated protein kinase kinase kinase 9 (Homo sapiens), sequence (P80192 whole entry, looked up): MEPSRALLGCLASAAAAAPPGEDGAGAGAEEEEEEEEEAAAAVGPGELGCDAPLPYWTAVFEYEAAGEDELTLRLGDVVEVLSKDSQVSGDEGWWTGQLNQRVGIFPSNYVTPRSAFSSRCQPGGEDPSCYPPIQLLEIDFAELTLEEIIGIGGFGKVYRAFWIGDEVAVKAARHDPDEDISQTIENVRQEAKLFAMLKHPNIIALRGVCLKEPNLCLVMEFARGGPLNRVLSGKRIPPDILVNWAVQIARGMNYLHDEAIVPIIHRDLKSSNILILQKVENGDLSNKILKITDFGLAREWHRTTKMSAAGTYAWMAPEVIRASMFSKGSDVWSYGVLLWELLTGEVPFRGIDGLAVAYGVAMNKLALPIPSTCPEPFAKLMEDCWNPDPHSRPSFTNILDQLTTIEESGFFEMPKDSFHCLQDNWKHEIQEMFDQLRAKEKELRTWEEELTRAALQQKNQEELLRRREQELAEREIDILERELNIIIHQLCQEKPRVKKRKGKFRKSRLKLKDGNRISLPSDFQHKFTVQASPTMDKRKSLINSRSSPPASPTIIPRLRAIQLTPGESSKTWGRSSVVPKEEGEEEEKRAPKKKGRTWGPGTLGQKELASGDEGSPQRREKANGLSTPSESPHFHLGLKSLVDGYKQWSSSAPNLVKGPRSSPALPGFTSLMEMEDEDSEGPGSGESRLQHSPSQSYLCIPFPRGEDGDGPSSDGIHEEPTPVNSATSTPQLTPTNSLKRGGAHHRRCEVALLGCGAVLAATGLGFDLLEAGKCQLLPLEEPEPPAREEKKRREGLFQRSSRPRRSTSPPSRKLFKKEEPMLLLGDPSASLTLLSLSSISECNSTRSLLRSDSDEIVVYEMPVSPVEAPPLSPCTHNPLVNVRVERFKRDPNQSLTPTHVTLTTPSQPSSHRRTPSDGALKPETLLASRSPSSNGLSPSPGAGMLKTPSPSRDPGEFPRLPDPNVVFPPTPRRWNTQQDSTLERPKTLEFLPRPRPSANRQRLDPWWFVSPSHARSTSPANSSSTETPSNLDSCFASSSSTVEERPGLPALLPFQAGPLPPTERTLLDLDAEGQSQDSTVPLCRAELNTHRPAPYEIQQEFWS
5'-AMP-activated protein kinase catalytic subunit alpha-2 (Homo sapiens), sequence (P54646 whole entry, looked up): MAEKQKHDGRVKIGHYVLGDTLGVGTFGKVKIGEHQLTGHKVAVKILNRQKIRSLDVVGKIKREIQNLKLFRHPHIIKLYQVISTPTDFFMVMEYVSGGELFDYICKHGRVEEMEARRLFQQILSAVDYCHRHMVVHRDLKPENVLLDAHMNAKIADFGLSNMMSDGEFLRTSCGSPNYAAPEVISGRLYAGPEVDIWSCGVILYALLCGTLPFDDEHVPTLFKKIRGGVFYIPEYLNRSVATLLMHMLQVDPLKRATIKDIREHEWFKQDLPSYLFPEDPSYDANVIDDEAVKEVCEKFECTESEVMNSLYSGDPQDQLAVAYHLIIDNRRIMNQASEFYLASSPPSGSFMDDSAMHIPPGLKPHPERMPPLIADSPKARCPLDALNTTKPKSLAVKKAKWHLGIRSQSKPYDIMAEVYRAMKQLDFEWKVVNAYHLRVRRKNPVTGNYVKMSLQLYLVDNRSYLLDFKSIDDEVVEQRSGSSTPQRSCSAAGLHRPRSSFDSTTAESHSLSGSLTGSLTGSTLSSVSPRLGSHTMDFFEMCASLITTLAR
Rhodopsin kinase GRK7 (Homo sapiens), sequence (Q8WTQ7 whole entry, looked up): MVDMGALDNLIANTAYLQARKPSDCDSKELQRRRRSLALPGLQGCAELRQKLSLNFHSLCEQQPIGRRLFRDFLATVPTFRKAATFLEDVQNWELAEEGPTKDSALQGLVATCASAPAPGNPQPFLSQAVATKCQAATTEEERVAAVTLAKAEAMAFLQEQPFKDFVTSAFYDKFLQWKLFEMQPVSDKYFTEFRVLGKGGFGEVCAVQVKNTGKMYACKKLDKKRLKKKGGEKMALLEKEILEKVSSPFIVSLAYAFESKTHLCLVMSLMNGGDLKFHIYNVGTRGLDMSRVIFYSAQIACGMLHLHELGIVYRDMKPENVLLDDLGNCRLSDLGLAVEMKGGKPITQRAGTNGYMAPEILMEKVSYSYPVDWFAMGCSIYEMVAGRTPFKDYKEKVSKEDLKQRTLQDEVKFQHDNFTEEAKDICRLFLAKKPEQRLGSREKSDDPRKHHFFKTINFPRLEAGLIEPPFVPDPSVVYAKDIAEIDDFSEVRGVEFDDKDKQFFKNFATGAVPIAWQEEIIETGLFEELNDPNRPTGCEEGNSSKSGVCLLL
SRSF protein kinase 3 (Homo sapiens), sequence (Q9UPE1 whole entry): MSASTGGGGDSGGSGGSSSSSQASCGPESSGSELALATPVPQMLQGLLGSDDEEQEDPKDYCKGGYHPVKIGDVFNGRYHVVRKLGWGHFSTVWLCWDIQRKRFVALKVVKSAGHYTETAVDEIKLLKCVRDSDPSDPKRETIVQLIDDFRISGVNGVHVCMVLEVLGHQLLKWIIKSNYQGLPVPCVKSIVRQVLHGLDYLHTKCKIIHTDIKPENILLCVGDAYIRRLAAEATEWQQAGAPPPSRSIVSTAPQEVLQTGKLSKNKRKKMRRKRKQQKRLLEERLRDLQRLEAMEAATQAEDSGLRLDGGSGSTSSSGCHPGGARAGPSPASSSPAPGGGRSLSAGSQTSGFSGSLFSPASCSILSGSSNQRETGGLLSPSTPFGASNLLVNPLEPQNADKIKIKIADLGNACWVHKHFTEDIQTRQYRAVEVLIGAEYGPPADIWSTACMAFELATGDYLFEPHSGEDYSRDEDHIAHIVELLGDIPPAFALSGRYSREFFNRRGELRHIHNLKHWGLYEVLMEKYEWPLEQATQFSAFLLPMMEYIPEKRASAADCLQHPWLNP

For orientation: inhibition means the percentage by which the read-out fell short of the control. For the molecule `O=C(N[C@@H](C1CC1)C(F)(F)F)c1cc(-c2cnn3cc(-c4ccc(F)cc4)cnc23)cs1`, the fold change (FC) in experiment [1] is 0.18. For the same molecule, the inhibition in experiment [2] was 0%.
As to `CNC(=O)c1ccccc1Oc1nc(Nc2cc(OC)c(OC)c(OC)c2)ncc1Br`, the inhibition in experiment [3] is 5%; in experiment [7], 39%. The fold change (FC) came to 0.03 in experiment [4], 0.08 in [5] and 0.14 in [6].
For the molecule `CC(C)[C@H](NC(=O)c1cc(-c2cnn3cc(-c4ccc(OCCN5CCCCC5)cc4)cnc23)cs1)C(F)(F)F`, the fold change (FC) in experiment [8] worked out at 0.94; in experiment [9], 0; in experiment [10], 0.05; in experiment [12] it was 0. For the same molecule, the inhibition in experiment [11] was 0%.
